According to ChEMBL document CHEMBL5653631, “A Potent and Selective ULK1 Inhibitor Suppresses Autophagy and Sensitizes Cancer Cells to Nutrient Stress” (iScience, 2018):
Values belong to the compound of their own block, whether it stands above or below them.

What was measured:
[1] = biological target: Serine/threonine-protein kinase NIM1 (Homo sapiens) (UniProt Q8IY84); assay: Inhibition of human recombinant NIM1 at 500 nM in presence of ATP by radiometric assay relative to control
[2] = biological target: Serine/threonine-protein kinase 10 (Homo sapiens) (UniProt O94804); assay: Inhibition of human recombinant LOK at 500 nM related to control ULK1
[3] = biological target: Tyrosine-protein kinase Fer (Homo sapiens) (UniProt P16591); assay: Inhibition of human recombinant FER at 500 nM related to control ULK1
[4] = biological target: Myosin light chain kinase, smooth muscle (Homo sapiens) (UniProt Q15746); assay: Inhibition of human recombinant smMLCK at 500 nM related to control ULK1
[5] = biological target: ALK tyrosine kinase receptor (Homo sapiens) (UniProt Q9UM73); assay: Inhibition of human recombinant ALK at 500 nM in presence of ATP by radiometric assay relative to control
Method in brief: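 Panel of 327 recombinant human kinases in radiometric activity assays, each screened in duplicate at a single inhibitor concentration; percent activity remaining relative to vehicle control, percent inhibition taken as 100 minus activity remaining.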

[6] = biological target: Dual specificity protein kinase CLK2 (Homo sapiens) (UniProt P49760); assay: Inhibition of human recombinant CLK2 at 40 nM in presence of ATP by radiometric assay relative to control
[7] = biological target: T1, Serine/threonine-protein kinase Chk1 (Homo sapiens) (UniProt O14757); assay: Inhibition of human recombinant CHK1 at 40 nM in presence of ATP by radiometric assay relative to control
T1 sequence (whole entry): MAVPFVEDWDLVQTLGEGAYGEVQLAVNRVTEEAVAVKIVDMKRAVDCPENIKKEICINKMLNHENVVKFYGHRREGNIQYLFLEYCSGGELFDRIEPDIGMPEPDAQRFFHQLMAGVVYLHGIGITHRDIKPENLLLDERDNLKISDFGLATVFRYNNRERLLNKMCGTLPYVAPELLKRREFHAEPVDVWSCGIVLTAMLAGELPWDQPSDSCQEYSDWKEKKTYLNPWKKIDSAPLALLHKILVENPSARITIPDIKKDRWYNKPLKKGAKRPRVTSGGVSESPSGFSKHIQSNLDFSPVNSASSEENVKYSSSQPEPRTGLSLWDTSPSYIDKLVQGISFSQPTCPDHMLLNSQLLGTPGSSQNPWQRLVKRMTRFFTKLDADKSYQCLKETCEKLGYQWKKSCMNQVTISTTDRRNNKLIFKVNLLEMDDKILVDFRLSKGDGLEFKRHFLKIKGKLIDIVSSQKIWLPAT

[8] = biological target: LIM domain kinase 1 (Homo sapiens) (UniProt P53667); assay: Inhibition of human recombinant LIMK1 at 40 nM related to control ULK1
[9] = biological target: Serine/threonine-protein kinase pim-2 (Homo sapiens) (UniProt Q9P1W9); assay: Inhibition of human recombinant PIM2 at 15 nM related to control ULK1
[10] = biological target: T2, cGMP-dependent protein kinase 1 (Homo sapiens) (UniProt Q13976); assay: Inhibition of human recombinant PKG1 at 15 nM related to control ULK1
T2 sequence (whole entry): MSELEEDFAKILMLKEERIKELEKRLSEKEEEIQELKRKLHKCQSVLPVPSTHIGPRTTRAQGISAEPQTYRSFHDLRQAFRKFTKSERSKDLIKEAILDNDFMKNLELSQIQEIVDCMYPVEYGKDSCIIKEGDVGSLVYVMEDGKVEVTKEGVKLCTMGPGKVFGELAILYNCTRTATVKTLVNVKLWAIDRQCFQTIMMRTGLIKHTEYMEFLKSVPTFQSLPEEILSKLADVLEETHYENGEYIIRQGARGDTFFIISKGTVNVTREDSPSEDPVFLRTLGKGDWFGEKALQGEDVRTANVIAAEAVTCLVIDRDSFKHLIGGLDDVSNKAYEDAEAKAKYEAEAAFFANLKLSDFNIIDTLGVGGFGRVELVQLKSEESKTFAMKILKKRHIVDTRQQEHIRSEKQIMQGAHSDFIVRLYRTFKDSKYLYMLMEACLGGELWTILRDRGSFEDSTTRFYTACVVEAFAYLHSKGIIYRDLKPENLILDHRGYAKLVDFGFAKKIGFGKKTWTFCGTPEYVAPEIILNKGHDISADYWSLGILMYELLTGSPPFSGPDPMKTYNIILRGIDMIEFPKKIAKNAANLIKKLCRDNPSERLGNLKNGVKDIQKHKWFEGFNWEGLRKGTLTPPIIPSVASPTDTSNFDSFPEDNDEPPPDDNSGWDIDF

[11] = biological target: T3, NUAK family SNF1-like kinase 2 (Homo sapiens) (UniProt Q9H093); assay: Inhibition of human recombinant NuaK2 at 15 nM related to control ULK1
T3 sequence (whole entry): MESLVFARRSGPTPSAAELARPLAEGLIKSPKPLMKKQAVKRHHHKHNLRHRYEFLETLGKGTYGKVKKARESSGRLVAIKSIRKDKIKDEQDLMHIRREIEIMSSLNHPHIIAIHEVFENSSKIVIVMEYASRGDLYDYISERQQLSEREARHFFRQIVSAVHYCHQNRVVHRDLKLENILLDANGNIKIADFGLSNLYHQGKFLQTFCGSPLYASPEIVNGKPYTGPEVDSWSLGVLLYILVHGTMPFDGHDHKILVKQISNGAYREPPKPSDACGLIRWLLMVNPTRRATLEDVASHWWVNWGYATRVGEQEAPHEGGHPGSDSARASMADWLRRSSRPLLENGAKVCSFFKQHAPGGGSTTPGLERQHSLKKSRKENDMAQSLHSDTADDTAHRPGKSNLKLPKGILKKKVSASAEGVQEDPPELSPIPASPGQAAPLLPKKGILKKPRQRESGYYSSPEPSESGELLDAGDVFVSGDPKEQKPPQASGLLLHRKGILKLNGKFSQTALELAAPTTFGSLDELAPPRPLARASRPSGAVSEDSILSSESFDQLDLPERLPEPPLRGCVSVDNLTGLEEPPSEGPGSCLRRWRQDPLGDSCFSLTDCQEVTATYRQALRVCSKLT

[12] = biological target: MAP kinase-activated protein kinase 2 (Homo sapiens) (UniProt P49137); assay: Inhibition of human recombinant MAPKAPK2 at 15 nM related to control ULK1
Chain of MAP kinase-activated protein kinase 2 (Homo sapiens) (P49137 whole entry, looked up): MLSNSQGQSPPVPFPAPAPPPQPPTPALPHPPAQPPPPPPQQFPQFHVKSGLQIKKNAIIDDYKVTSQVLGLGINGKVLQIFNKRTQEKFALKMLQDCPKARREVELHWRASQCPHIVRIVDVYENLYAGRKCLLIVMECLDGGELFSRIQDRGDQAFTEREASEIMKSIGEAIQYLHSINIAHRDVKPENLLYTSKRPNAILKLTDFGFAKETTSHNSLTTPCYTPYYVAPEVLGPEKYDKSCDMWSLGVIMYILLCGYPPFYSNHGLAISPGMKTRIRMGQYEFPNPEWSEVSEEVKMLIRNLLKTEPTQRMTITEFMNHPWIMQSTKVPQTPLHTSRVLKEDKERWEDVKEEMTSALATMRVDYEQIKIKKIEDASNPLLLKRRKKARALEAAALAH

Chain of LIM domain kinase 1 (Homo sapiens) (P53667 whole entry, looked up, the tested form may be a part): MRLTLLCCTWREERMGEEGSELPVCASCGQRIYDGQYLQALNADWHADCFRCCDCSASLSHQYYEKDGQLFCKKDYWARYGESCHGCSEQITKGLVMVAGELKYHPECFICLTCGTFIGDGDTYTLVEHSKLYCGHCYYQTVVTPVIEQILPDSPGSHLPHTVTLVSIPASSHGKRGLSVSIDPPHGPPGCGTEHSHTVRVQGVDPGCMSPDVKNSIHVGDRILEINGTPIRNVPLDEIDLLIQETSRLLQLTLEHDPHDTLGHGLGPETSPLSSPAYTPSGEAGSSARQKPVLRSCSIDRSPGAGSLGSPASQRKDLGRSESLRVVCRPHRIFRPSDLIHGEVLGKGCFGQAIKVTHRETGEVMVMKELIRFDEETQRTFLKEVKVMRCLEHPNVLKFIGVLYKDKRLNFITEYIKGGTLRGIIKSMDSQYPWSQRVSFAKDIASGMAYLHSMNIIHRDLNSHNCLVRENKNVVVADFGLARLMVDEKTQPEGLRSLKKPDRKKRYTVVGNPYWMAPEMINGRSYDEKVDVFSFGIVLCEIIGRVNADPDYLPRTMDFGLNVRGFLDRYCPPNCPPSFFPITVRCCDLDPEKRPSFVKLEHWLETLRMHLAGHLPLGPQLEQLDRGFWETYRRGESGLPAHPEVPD
Chain of Serine/threonine-protein kinase 10 (Homo sapiens) (O94804 whole entry, looked up): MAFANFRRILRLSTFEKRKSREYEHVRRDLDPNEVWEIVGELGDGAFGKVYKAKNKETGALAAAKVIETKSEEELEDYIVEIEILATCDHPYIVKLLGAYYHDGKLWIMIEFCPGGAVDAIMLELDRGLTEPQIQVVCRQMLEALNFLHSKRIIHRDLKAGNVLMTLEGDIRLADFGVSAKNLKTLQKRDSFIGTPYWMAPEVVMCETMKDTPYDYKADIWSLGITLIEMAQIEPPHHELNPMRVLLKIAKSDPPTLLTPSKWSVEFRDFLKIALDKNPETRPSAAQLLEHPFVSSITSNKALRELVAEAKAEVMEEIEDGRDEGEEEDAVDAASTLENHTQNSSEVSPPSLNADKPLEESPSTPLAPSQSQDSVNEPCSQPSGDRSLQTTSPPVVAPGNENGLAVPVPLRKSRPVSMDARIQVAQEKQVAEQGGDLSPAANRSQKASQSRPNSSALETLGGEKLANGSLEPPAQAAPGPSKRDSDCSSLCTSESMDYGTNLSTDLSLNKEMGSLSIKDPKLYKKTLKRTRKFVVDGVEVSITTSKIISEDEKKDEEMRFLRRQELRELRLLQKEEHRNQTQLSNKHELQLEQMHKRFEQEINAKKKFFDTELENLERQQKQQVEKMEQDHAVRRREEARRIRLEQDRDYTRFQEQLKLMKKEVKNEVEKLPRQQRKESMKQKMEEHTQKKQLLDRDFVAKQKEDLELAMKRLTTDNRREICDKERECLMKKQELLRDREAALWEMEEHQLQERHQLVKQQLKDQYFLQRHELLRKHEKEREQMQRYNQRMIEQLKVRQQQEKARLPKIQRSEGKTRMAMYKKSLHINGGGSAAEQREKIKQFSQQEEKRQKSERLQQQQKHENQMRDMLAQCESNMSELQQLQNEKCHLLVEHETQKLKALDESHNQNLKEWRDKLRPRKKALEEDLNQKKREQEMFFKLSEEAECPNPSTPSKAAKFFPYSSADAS
Chain of Myosin light chain kinase, smooth muscle (Homo sapiens) (Q15746 whole entry): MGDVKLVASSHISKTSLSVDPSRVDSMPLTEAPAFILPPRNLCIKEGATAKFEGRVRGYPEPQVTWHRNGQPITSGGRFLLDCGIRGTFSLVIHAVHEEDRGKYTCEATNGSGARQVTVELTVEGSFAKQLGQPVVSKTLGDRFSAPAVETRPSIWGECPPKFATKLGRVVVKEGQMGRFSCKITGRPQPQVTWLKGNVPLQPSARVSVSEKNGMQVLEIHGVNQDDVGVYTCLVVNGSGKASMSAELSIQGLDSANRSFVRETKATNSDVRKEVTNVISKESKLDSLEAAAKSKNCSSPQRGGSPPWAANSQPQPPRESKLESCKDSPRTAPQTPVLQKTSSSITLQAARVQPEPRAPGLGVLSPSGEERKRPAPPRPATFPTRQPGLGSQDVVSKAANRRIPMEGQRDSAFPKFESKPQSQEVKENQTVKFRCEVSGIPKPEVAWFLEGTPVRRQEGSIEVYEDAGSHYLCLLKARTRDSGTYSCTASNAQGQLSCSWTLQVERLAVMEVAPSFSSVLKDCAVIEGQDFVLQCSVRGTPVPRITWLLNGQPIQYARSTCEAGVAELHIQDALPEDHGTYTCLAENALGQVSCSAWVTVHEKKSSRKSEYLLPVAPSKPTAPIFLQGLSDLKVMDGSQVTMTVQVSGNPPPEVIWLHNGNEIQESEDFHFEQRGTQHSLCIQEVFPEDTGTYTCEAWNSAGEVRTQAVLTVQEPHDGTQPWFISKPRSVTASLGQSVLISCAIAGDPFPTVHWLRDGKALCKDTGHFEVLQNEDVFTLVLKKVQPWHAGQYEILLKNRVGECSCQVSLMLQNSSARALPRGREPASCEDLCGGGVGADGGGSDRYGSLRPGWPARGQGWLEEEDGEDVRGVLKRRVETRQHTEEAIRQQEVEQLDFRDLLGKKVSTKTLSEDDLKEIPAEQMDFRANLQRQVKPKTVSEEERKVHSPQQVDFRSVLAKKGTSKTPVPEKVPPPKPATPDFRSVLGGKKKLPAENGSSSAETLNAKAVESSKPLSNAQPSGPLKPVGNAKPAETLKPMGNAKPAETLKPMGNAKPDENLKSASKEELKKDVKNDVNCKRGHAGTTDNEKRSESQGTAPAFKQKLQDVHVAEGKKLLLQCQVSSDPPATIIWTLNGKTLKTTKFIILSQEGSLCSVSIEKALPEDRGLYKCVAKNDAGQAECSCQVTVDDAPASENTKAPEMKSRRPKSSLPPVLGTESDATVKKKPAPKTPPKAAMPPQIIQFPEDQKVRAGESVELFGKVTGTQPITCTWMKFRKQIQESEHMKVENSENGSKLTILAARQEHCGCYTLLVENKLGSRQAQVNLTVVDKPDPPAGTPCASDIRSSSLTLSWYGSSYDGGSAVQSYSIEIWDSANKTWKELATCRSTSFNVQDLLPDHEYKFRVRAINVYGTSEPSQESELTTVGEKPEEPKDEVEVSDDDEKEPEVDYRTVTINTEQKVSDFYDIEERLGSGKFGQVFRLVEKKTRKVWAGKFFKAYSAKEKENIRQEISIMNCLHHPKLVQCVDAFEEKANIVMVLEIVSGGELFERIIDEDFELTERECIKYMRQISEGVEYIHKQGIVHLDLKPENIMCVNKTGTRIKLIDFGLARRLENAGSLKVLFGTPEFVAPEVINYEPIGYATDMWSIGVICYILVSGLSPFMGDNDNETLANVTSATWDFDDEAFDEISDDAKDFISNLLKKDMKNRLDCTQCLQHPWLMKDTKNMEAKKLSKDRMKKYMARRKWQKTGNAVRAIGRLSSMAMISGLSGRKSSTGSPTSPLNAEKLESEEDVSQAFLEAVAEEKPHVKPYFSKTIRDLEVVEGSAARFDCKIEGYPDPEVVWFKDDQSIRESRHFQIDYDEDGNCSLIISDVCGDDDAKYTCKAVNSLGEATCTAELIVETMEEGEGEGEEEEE
Chain of Serine/threonine-protein kinase pim-2 (Homo sapiens) (Q9P1W9 whole entry, looked up): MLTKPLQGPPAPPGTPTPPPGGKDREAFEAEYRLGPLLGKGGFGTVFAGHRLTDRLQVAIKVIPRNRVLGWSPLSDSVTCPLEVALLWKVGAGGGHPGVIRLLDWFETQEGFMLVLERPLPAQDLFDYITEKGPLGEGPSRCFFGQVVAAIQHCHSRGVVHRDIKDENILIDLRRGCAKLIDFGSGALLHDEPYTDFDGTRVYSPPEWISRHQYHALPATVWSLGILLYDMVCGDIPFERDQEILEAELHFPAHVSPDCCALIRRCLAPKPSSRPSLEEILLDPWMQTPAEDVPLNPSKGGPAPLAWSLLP
Chain of Serine/threonine-protein kinase NIM1 (Homo sapiens) (Q8IY84 whole entry): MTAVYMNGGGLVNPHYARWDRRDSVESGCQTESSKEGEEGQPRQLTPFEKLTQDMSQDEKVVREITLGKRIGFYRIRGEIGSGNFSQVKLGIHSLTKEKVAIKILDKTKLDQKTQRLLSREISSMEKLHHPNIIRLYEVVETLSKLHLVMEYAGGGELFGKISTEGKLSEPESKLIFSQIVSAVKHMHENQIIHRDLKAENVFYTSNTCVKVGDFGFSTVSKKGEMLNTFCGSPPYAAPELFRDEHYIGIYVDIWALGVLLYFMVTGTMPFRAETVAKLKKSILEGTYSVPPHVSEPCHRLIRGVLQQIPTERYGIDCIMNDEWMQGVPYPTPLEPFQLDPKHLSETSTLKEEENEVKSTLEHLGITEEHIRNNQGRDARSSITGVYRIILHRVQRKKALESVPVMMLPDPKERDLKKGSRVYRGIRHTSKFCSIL

inhibition [1]: 0% | fold change (FC) [2]: 0 | fold change (FC) [3]: 0 | fold change (FC) [4]: 0.07 | inhibition [5]: 0%
SMILES: CNC(=O)c1ccccc1Oc1nc(Nc2cc(OC)c(OC)c(OC)c2)ncc1Br

inhibition [6]: 19% | inhibition [7]: 0% | fold change (FC) [8]: 0.21
SMILES: O=C(N[C@@H](C1CC1)C(F)(F)F)c1cc(-c2cnn3cc(-c4ccc(F)cc4)cnc23)cs1

fold change (FC) [9]: 0 | fold change (FC) [10]: 0 | fold change (FC) [11]: 0.2 | fold change (FC) [12]: 0
SMILES: CC(C)[C@H](NC(=O)c1cc(-c2cnn3cc(-c4ccc(OCCN5CCCCC5)cc4)cnc23)cs1)C(F)(F)F
